Assay results: the EternaBench riboswitch data

Test system: MS2 coat protein
Assay: apparent Kd, MS2 coat protein; higher = weaker binding; RNA-MaP array; FMN 200 µM where present
Procedure, shortened: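 The titrant was SNAP-549-labelled MS2 coat protein, run from 0.7 or 1.5 nM in doubling steps to 3 µM. It was applied to designs transcribed by stalled E. coli RNA polymerase on Illumina sequencing-chip clusters, without ligand first and then with constant ligand, in 100 mM Tris-HCl pH 7.5, 80 mM KCl, 4 mM MgCl2, BSA, DTT, yeast tRNA and Tween-20. The apparent Kd is the median of filtered per-cluster binding-curve fits, with green signal normalised to red-channel RNA signal and control-cluster median Fmax.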

[1] = designed as: OFF switch for flavin mononucleotide, no ligand
[2] = ligand present: flavin mononucleotide, designed as: OFF switch for flavin mononucleotide
[3] = designed as: ON switch for flavin mononucleotide, no ligand
[4] = ligand present: flavin mononucleotide, designed as: ON switch for flavin mononucleotide

| Sequence | apparent Kd [1] [nM] | apparent Kd [2] [nM] | apparent Kd [3] [nM] | apparent Kd [4] [nM] |
| --- | --- | --- | --- | --- |
| CGCAUCUCUUCAAUUCCUUCACAUGAGGAUCACCCAUGUAGGGAGGAUAUGCAAGCCUAUUGGCGGCAGAAGGCCCUGCAAUGG | 177 | 86.9 |  |  |
| CGCAUUCCGUAGAAGGGUGACAUGAGGAUCACCCAUGUGCGAGCCGAGGGAGUCAGCGGCUCGCCACAGGAUAUACGGAGCACG |  |  | 87.3 | 84.8 |
| CGCCACUUAACAGCGGCGCGGUCGAGAAGGGUACAUGAGGAUCACCCAUGUCACGUUCCUCCUGUACAGGAUAUCGUACGGGUA | 65.6 | 117 |  |  |
| CGCCGACAUGAGGAUCACCCAUGUCACAACUGGUCAGGAUAUGGUAUGAUUUGGCUAUUGCCAGAAGGGACCUCAG |  |  | 50.5 | 21 |
| CGCUACGUUUCGUAGCAGUGUCAUCGAGAAGGCCCUGACAUGAGGAUCACCCAUGUUGUUACAUGGGAGGAUAUCGAUGAUACA |  |  | 12.8 | 4.99 |
| CGCUACGUUUCGUAGCAGUGUCAUCGAGAAGGCCCUGACAUGAGGAUCACCCAUGUUGUUACAUGGGAGGAUAUCGAUGAUACC |  |  | 12.2 | 5.25 |
| CGCUACGUUUCGUAGCAGUGUCAUCGAGAAGGCCCUGACAUGAGGAUCACCCAUGUUGUUACAUGGGAGGAUAUCGAUGAUACU |  |  | 13.4 | 5.25 |
| CGCUACUACCAGAAGGACAUGAGGAUCACCCAUGUAGGAUAUGGGUUACACGUUCCUGUGAAUUGUUACUACGCUACGUAUGCG |  |  | 401 | 21.5 |
| CGCUAGGAUGGGUCUAAUGGACCUCAGGAUAUGCUUGUACAUGAGGAUCACCCAUGUAACAUUGUGCAGAAGGGAGGAUCCACG |  |  | 8.82 | 4.57 |
| CGCUAGUCAGGAUAUACGAACAUGUCAAAAGACGUGAAGGGACAUGAGGAUCACCCAUGUAGAAGGGACUAGCU | 27 | 182 |  |  |
| CGCUAUGACAUAGGAUAUUGGUACAUGAGGAUCACCCAUGUCAACCUUUAAGCAAAAUUUGUUGACAAGAAGGAUGUGGUAGCG |  |  | 11 | 7.71 |
| CGCUCAAGAGAGAAGGAUAGAAUCAGAAGGCGUAACAUGAGGAUCACCCAUGUUUAGUAGUGUAACGAGGAUAUGAAAUGAGCG | 9.61 | 10.8 |  |  |
| CGCUCACAUGAGGAUCACCCAUGUCCUAGGAGGUCAGGAUAUAGCCCGCAUCCGCUGCGGCUAGAAGGGACAGCUG |  |  | 203 | 68.6 |
| CGCUCUAUAUAUUUGGCAAGAAUCAGAAGGCGUUACAUGAGGAUCACCCAUGUUUUGUAUAGUAACGAGGAUAUGAUAUGAGCG | 13.3 | 13.3 |  |  |
| CGCUGCCACGCAGGAUAUGCAUUGGAUUACAAUGCAGAAGGGCGAUUACAUGAGGAUCACCCAUGUGUUGGCAGUGAAGAAGAG |  |  | 1490 | 83.4 |
| CGCUGGUGACAGCAUCCAUCAAAACAUGAGGAUCACCCAUGUAGAAGGCUGUACGGUUACCGUACAGAGGAUAUACAAUGAUGU | 16 | 27.2 |  |  |
| CGCUGUCACGCAGGAUAUGCAUUGGAUUACAAUGCAGAAGGGCGAUUACAUGAGGAUCACCCAUGUGUCGACAGUGAAGAAGAG |  |  |  | 43 |
| CGCUGUCAUGCAGGAUAUGCAUUGGAUUACAAUGCAGAAGGGCGAUUACAUGAGGAUCACCCAUGUGUAGACAGUGAACAAGAG |  |  | 124 | 11.4 |
| CGCUGUCAUGCAGGAUAUGCAUUGGAUUACAAUGCAGAAGGGCGAUUACAUGAGGAUCACCCAUGUGUAGACAGUGAAGAAAAG |  |  | 145 | 13.8 |
| CGGAGACAUGAGGAUCACCCAUGUGAGGAUAUGCAAGCCCGACUGAUCGUUAGCCUAUGUAGAAGGCACGGGUC | 21.3 | 20 |  |  |
| CGGAGGUCAGGAUAUGCAUGGCGGGACUUGCGUCGUGGCGUGCAGAAGGGACAUGAGGAUCACCCAUGUGGAGA | 83.2 | 259 |  |  |

| Sequence | apparent Kd [1] [nM] | apparent Kd [2] [nM] | apparent Kd [3] [nM] | apparent Kd [4] [nM] |
| --- | --- | --- | --- | --- |
| CGGAUGUGAGGAUAUACAUGAGGAUCACCCAUGUGUGCCAGCUAGAUGACUGGCACUUGUAGAAGGCACGUCUG | 11.3 | 21.7 |  |  |
| CGGCGCUGUCGAGAGGAUAUGCGGUGAUGGACAUGAGGAUCACCCAUGUUAGCGAUAGCAUCACGGUAGAAGGCUCUUACGCCUG |  |  | 378 | 174 |
| CGGGAUAGGAAGGGCGAAAGCCCACAUGAGGAUCACCCAUGUAGAAGGCGGGCCGCAACGCGGCCCGAGGAUAUACACUAUCCA | 6.63 | 12.7 |  |  |
| CGGGCAUAUCGAGGAUAUAAGUCUAGGACAUGAGGAUCACCCAUGUAUGUCUUAGAAGGCGAUAUGCCCAGCCUGUUACAGGCA |  |  | 30 | 6.01 |
| CGGGCGCCGAAGGGCGAAAGCCCACAUGAGGAUCACCCAUGUAGAAGGAGGGAAGAAACCAAAACCUAGGAUAUACAGGCGCCA | 8.43 | 10.5 |  |  |
| CGGUAACAUGAGGAUCACCCAUGUGAGGAUAUCGUACGUUCGUCGAAAGACGAUCGUACGAGAAGGCAUGACCG | 47.5 | 22.2 |  |  |
| CGGUCGAUAUCAGGAUAUCGUUUAAUUACAUGAGGAUCACCCAUGUUGACAAGGAAUAUAACUUGCGAGAAGGGAUUACGAUCG |  |  | 9.33 | 6.47 |
| CGGUCUUGCAACUAUUUGUUUCACAUGAGGAUCACCCAUGUCAGAAGGAGGUGCGUCUAUUAGACCUAGGAUAUGACGUGUAAG | 15.5 | 26 |  |  |
| CGGUGCUGAGGAUAUACAUGAGGAUCACCCAUGUGUGCCAGCUAGCUGACUGGCGCUUGUAGAAGGCAGUACUG | 12.1 | 24.4 |  |  |
| CGUACCAUGUAGAAGGCAUAUCUCAAAGAGAUAUGAGGAUAUACAUGAGGAUCACCCAUGUAAAUGUACUCCAGGAAACUGGAA | 47.8 | 222 |  |  |
| CGUACGUCAGGAUAUCUGAUGUCUAACUUCGGUUAGACAUCAGAGAAGGGACAUGAGGAUCACCCAUGUACGAG | 88.3 | 105 |  |  |
| CGUAGGAUCCAGAAGGCAUGAAACAUGAGGAUCACCCAUGUGAAACACAUGAGGAUAUGGAUCCUACGAAAAGUGCGAAAGCAC |  |  | 4.32 | 4.48 |
| CGUAGGAUGCAGAAGGCAUGAACAUGAGGAUCACCCAUGUUAAAAGACAUGAGGAUAUGCAUCCUACGAAAAGUGCGAAAGCAC |  |  | 5.15 | 4.54 |
| CGUGCGUAUGUGAGGAUAUGCUGGUCCUUGGAUCGGCAGAAGGCACAUGAGGAUCACCCAUGUGGUGUCGUACU | 238 | 32.4 |  |  |
| CGUGCGUCGACAGGAUAUACAGAUUGGCUCCGGUACAUGAGGAUCACCCAUGUAGAAGGGUCACGCACGGUUAGUUCGUUAUUA | 8.88 | 40.9 |  |  |
| CGUGUACGAGGAUAUAGAUUGGAUGACAUGAGGAUCACCCAUGUGAUCGAUCUAUUUGGUUUAGAAGGUGUACAUG | 13.4 | 14.2 |  |  |
| CGUUGAUUUAUUGGAUGAUAUGAUGAGGAUAUCAAUAUUUGUUACAUGAGGAUCACCCAUGUUAAUGAGAAGGCAUAAUUAACG |  |  | 8.49 | 7.96 |
| CGUUGUUGCGCAGGAUAUGCAUUGGAUUACAAUGCAGAAGGGCGAUUACAUGAGGAUCACCCAUGUGUCGACAAUAAGGAAGAG |  |  | 35.9 | 34 |
| CGUUUGUAAGGAUAUAGCCACAUUACGAAUAAGUAGUGUGGCUAGAAGGUACAUGAGGAUCACCCAUGUAUGGG | 157 | 192 |  |  |
| CGUUUUUAUGUAGGAUAUGCUUGUGGUAAGAUAGCAGAAGGACAUGAGGAUCACCCAUGUUAAUGAUAGAGAUUUUAUGUUGCG | 37.9 | 50.2 |  |  |
| CUAAAAGUCGAGGAUAUGCACCGGCUUUCUGACGCAGAAGGCGACACAUGAGGAUCACCCAUGUCGGUACGCGA | 13.7 | 15.8 |  |  |
